From article PMC6688905 (Journal of medicinal chemistry, 2018)
“Also recorded” adds a separate entry of the source.

Columns and labels:
[1] = NMR-based reactivity of electrophile toward Nα-acetyl lysine; format: physicochemical; details: 100 mM phosphate buffer pH 7.4, ten-fold excess of N^α-acetyl lysine, 25 °C
[2] = target: PI3Kα (p110α/p85α) (Homo sapiens, UniProt P42336); assay: MS timecourse for covalent modification of PI3K; details: 4 μM neolymphostin A with 2 μM PI3Kα
[3] = target: PI3Kα (Homo sapiens, UniProt P42336); assay: KINOMEscan kinase selectivity panel; format: binding; details: 1 μM
PI3Kα, sequence (P42336 whole entry): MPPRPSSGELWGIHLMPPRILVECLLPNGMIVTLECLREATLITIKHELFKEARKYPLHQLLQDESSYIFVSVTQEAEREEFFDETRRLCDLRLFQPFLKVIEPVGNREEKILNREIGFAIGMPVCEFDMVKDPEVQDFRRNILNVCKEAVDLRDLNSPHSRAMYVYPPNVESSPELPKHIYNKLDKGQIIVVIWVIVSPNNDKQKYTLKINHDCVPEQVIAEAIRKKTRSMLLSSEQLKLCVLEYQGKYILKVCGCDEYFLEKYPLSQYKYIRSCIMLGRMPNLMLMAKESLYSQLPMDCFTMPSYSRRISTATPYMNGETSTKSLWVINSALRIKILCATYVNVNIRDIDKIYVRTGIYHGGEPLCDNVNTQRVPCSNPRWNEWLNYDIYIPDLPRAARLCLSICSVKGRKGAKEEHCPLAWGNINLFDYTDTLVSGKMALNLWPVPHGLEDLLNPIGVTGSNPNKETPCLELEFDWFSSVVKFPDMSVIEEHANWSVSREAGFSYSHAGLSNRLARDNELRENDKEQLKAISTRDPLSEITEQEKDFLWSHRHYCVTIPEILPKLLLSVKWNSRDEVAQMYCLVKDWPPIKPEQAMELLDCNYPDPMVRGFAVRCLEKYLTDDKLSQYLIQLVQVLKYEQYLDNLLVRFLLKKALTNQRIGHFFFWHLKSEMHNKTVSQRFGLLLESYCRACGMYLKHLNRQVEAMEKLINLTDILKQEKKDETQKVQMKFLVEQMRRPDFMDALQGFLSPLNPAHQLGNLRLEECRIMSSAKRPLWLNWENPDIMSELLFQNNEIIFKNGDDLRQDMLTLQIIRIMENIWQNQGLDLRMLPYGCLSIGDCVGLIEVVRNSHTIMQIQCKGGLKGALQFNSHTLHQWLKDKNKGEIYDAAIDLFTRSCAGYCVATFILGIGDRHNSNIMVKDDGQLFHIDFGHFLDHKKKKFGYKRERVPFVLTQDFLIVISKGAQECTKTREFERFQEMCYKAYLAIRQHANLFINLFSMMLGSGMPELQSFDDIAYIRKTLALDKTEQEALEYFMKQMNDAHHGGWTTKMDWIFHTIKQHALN

[4] = target: T1, Polo-like kinase 4 (PLK4) (Homo sapiens, UniProt O00444); assay: KINOMEscan kinase selectivity panel; format: binding; details: 1 μM
T1 sequence (O00444 1-970): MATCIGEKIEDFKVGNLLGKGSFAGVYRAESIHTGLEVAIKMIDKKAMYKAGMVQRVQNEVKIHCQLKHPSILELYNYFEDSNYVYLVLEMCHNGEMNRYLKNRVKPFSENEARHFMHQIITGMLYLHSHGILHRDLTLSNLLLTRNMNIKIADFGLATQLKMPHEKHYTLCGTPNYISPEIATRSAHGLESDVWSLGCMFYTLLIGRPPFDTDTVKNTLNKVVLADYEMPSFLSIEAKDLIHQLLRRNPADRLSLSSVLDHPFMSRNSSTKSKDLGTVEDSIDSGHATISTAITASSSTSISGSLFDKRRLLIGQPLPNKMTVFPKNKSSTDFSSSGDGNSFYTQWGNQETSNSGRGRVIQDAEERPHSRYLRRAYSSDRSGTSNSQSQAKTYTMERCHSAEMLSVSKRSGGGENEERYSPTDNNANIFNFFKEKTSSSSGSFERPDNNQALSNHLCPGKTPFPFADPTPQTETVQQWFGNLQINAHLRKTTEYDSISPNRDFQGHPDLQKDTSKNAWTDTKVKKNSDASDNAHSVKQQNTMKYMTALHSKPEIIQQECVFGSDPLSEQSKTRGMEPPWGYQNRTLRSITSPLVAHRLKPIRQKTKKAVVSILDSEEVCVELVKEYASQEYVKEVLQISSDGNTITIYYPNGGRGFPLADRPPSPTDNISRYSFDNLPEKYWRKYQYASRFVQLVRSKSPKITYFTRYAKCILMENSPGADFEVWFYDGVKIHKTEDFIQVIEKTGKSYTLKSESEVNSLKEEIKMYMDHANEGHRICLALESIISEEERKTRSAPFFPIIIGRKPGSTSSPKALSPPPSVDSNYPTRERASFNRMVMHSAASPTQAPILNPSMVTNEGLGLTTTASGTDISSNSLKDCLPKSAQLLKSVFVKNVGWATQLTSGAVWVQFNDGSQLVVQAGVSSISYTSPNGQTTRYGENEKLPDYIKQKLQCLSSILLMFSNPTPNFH

[5] = target: T2, aurora kinase A (AURKA) (Homo sapiens, UniProt O14965); assay: KINOMEscan kinase selectivity panel; format: binding; details: 1 μM
T2 sequence (O14965 1-403): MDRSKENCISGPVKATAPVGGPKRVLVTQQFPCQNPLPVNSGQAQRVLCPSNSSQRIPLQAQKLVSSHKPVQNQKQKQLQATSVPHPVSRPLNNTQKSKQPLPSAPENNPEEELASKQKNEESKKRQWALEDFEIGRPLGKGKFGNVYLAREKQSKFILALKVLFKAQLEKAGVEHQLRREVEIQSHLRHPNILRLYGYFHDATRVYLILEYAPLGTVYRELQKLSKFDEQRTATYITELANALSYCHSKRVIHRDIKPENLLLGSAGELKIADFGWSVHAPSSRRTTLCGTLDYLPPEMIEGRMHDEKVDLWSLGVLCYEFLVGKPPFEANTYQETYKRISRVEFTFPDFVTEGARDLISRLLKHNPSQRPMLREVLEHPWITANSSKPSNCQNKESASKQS

[6] = target: aurora kinase B (AURKB) (Homo sapiens, UniProt Q96GD4); assay: KINOMEscan kinase selectivity panel; format: binding; details: 1 μM
aurora kinase B (AURKB), sequence (Q96GD4 whole entry): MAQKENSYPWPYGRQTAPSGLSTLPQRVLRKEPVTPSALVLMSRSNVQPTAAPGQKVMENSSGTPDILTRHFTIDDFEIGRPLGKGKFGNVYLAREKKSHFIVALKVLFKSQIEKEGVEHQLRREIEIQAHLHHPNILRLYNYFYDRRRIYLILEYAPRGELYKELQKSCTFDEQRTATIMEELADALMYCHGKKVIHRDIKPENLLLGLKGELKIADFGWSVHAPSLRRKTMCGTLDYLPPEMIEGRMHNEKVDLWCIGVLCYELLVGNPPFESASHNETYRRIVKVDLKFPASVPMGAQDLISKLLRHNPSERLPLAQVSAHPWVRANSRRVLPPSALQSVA

[7] = target: c-Jun N-terminal kinase 1 (JNK1) (Homo sapiens, UniProt P45983); assay: KINOMEscan kinase selectivity panel; format: binding; details: 1 μM
c-Jun N-terminal kinase 1 (JNK1), sequence (P45983 whole entry): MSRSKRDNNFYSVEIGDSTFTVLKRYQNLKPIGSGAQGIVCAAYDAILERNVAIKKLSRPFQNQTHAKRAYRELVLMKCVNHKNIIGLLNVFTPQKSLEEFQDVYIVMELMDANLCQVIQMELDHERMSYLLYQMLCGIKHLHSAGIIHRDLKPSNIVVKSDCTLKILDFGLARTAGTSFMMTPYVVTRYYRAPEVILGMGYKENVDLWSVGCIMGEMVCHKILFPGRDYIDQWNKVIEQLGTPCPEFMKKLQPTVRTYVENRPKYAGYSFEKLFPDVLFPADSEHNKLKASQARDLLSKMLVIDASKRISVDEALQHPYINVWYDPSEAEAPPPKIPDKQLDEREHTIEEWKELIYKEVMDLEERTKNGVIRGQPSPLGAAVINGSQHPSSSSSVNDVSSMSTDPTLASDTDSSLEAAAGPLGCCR

[8] = target: c-Jun N-terminal kinase 2 (JNK2) (Homo sapiens, UniProt P45984); assay: KINOMEscan kinase selectivity panel; format: binding; details: 1 μM
c-Jun N-terminal kinase 2 (JNK2), sequence (P45984 whole entry): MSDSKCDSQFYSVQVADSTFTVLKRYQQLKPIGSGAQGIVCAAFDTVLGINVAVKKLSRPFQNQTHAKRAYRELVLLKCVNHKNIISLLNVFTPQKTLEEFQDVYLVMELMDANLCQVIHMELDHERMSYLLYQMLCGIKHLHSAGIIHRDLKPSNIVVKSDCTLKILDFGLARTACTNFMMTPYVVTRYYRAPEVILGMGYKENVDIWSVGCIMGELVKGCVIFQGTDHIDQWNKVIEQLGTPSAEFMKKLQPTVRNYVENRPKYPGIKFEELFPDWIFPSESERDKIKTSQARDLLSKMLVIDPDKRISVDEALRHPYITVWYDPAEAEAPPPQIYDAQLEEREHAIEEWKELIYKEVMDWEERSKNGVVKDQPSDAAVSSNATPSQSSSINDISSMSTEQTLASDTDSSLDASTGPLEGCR

[9] = target: c-Jun N-terminal kinase 3 (JNK3) (Homo sapiens, UniProt P53779); assay: KINOMEscan kinase selectivity panel; format: binding; details: 1 μM
c-Jun N-terminal kinase 3 (JNK3), sequence (P53779 whole entry): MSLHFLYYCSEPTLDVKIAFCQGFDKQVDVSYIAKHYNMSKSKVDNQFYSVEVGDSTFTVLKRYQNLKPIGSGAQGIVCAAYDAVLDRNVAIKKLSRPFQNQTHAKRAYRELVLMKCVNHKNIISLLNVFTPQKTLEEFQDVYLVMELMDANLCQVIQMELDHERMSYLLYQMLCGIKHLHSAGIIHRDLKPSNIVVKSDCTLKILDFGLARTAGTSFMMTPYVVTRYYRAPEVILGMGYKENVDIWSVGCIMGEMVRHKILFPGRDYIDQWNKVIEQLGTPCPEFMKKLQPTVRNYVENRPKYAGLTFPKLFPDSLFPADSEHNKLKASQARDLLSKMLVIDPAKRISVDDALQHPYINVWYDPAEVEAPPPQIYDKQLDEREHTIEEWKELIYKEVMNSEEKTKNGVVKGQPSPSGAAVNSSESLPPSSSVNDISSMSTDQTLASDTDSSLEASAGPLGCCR

[10] = system: AKT phosphorylation (Ser473, Thr308) in EGF-stimulated HeLa cells; assay: PI3K inhibition in live cells, Western blot of AKT phosphorylation; format: cell-based; details: serum-starved HeLa cells, 10 min pretreatment, EGF stimulation
Summary of the method: (§1)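 HeLa cells were serum-starved overnight, then pretreated 10 min with test compound at the indicated concentrations and stimulated with 10 ng mL−1 EGF for 5 min. Cells were lysed in boiling SDS sample buffer and protein was quantified at 660 nm. Equal protein was run on SDS-PAGE, Western-blotted with ECL detection, and probed for AKT, pAKT Ser473/Thr308, ERK1/2, pERK1/2 Thr202/Tyr204, EGFR, pEGFR Tyr1068 and GAPDH.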

[11] = system: EGFR and ERK1/2 phosphorylation in EGF-stimulated HeLa cells; assay: PI3K inhibition in live cells, Western blot of EGFR and ERK1/2 phosphorylation; format: cell-based; details: serum-starved HeLa cells, 10 min pretreatment, EGF stimulation
Summary of the method: as §1

[12] = system: National Cancer Institute 60-cell line panel; assay: NCI 60-cell line anticancer screen; format: cell-based; details: read-out: GI50 values
Summary of the method: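 Cancer cell lines covering leukemia, non-small cell lung, colon, CNS, melanoma, ovarian, renal, prostate and breast were tested with 5-point dose-response curves, top concentration 50 μM. GI50, TGI and LC50 were calculated from the curves.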

[13] = behaviour in buffer at higher concentrations; format: physicochemical

PI3Kα (p110α/p85α), sequence (P42336 whole entry, species assumed): as the sequence (P42336 whole entry) above
PI3Kα (p110α/p85α), sequence (P27986 whole entry partner, species assumed): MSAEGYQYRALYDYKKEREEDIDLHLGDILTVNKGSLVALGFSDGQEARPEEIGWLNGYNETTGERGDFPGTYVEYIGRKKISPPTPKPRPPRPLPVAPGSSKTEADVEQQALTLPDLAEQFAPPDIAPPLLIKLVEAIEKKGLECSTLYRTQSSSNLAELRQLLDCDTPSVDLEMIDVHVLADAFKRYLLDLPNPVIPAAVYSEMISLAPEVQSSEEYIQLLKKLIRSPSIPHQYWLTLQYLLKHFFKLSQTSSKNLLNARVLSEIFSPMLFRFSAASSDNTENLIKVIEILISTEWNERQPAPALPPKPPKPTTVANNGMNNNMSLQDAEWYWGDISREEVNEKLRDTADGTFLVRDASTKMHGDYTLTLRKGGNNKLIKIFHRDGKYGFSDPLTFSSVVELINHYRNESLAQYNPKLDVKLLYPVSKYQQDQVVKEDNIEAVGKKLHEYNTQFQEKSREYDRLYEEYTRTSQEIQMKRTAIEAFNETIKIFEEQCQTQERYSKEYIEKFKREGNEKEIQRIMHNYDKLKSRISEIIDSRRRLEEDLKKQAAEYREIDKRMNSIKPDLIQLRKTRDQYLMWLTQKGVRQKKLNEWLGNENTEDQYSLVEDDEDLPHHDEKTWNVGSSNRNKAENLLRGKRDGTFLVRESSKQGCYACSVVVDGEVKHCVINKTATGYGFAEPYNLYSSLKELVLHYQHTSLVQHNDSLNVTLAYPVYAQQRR

## CO/C=C/C(=O)c1ccccn1 [compound 6, (E)-3-methoxy-1-(pyridin-2-yl)prop-2-en-1-one]
[1]
  reaction with N^α-acetyl lysine: no reaction was observed

## CO/C=C/C(=O)c1cc2c3c(c(N)cc(NC(=O)C(C)C)c3n1)N=C2 [neolymphostin, neolymphostin A]
[2]
  time to complete covalent modification of the kinase: ≤ 2 min
[3]
  % vs. control: 0%
[4]
  % vs. control: 0.95%
[5]
  % vs. control: 1.5%
[6]
  % vs. control: 1.9%
[7]
  % vs. control: 0.25%
[8]
  % vs. control: 0.15%
[9]
  % vs. control: 0.2%
[10]
  effect on AKT phosphorylation: blocked phosphorylation of AKT at S473 and T308
[11]
  effect on EGFR or ERK1/2 phosphorylation: did not affect phosphorylation of EGFR or ERK1/2; also recorded: no apparent effect
[12]
  GI50: 6 to 840 nM
[13]
  solubility behaviour: appears to aggregate and “crash out” of solution at higher concentrations in buffer

## CC(C)C(=O)Nc1cc(N)c2c3c(cc(C(=O)CCO)nc13)C=N2 [neolymphostinol]
[10]
  effect on AKT phosphorylation: largely unaffected

## COC[C@H]1OC(=O)c2coc3c2[C@@]1(C)C1=C(C3=O)[C@@H]2CCC(=O)[C@@]2(C)C[C@H]1OC(C)=O [wortmannin, reference compound]
[10]
  effect on AKT phosphorylation: blocked phosphorylation of AKT on Ser473 and Thr308
[11]
  effect on EGFR or ERK1/2 phosphorylation: without affecting phosphorylation of EGFR or ERK1/2
